We go through two compounds from PMC3086766 (Bioconjugate chemistry, 2011).

The term Ki denotes the dissociation constant of the complex between target and ligand, obtained from inhibition or displacement. A high value points to a looser hold on the target.

Structures are written as SMILES. Where “and” joins values, the source holds several entries; their conditions need not be identical. Equal values may be shown once.

The target of data set [1] is AD plaques (β-amyloid plaques) in human brain tissue homogenates (Homo sapiens, UniProt P05067). As to the kind of experiment: In vitro competition binding assay against [18F]-AV-45 in AD brain homogenates. In outline:
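Gray matter from human Alzheimer's brain sections with plaques, homogenized in PBS pH 7.2 (20–50 μg per tube). Incubated with [18F]-AV-45 and competitor (10−5–10−10 M, serially diluted in PBS with 0.1% BSA) in 1 mL final, 37 °C for 120 min. IMPY 600 nM defined nonspecific binding. Bound and free separated by vacuum filtration. Ki by nonlinear regression; n = 5–6.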

Data set [2] concerns male ICR mice. As to the kind of experiment: In-vivo biodistribution study in mice. On the set-up: species or system mouse. Conditions: for Blood uptake / Bone uptake / Brain uptake / Heart uptake / Kidney uptake / Liver uptake / Lung uptake / Muscle uptake / Pancreas uptake / Skin uptake / Spleen uptake: iv tail vein; for in vivo de-fluorination (from bone (femur) values): within 30 min post injection. Put shortly:
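Normal male ICR mice (20–25 g), 6 per group, under isoflurane (1–2%, 1 L oxygen/min). Each received 25 μCi radiotracer in 0.15 mL saline via lateral tail vein. Killed by cardiac excision under anesthesia at 2 and 30 min. Organs weighed and gamma-counted. Percent dose per gram calculated against counts of 1.0% of initial dose, taken from 100-fold diluted injectate aliquots.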

Sequence of AD plaques (β-amyloid plaques) in human brain tissue homogenates (P05067 672-713 limits assumed): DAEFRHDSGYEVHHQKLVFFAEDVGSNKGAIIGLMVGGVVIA

The compound `CNc1ccc(/C=C/c2ccc(OCCOCCOCCNC(=O)CO/N=C/c3ccc(OCCOCCOCCF)nc3)nc2)cc1` [[^18F]23, 2-((E)-(6-(2-(2-(2-fluoroethoxy)ethoxy)ethoxy)pyridin-3-yl)methyleneaminooxy)-N-(2-(2-(2-(5-((E)-4-(methylamino)styryl)pyridin-2-yloxy)ethoxy)ethoxy)ethyl)acetamide] came in with a Ki in data set [1] of 11.8 ± 3.06 nM. In data set [2] (2 min post injection), the Blood uptake is on record as 9.34 ± 1.37 % dose/gram; the Bone uptake came out at 2.00 ± 0.33 % dose/gram; the Brain uptake is 1.69 % dose/gram and 1.69 ± 0.44 % dose/gram; the Heart uptake is on record as 13.1 ± 3.08 % dose/gram. Besides, in data set [2] (2 min post injection), the Kidney uptake came to 14.1 ± 2.85 % dose/gram, the Liver uptake was determined as 22.2 ± 3.99 % dose/gram, the Lung uptake came to 7.09 ± 1.37 % dose/gram and the Muscle uptake is recorded as 1.32 ± 0.50 % dose/gram. In data set [2] (2 min post injection), the Pancreas uptake came to 5.13 ± 1.08 % dose/gram, the Skin uptake worked out at 0.79 ± 0.20 % dose/gram and the Spleen uptake is recorded as 4.81 ± 1.18 % dose/gram. In data set [2] (30 min post injection), the Blood uptake was 4.94 ± 0.91 % dose/gram, the Bone uptake was 2.27 ± 0.41 % dose/gram, the Brain uptake was 0.96 ± 0.16 % dose/gram and the Heart uptake was determined as 3.72 ± 0.84 % dose/gram. Further, in data set [2] (30 min post injection), the Kidney uptake is listed as 6.83 ± 1.93 % dose/gram, the Liver uptake is reported as 19.1 ± 3.65 % dose/gram, the Lung uptake came to 3.53 ± 0.38 % dose/gram and the Muscle uptake is reported as 1.56 ± 0.27 % dose/gram. In addition, in data set [2] (30 min post injection), the Pancreas uptake worked out at 2.28 ± 0.48 % dose/gram, the Skin uptake is 1.50 ± 0.25 % dose/gram and the Spleen uptake was 3.57 ± 0.68 % dose/gram. For the same compound, the “in vivo de-fluorination (from bone (femur) values)” value in data set [2] was “very little de-fluorination”.
Turning to `CNc1ccc(/C=C/c2ccc(OCCOCCOCCOCCOCCOCCNC(=O)CO/N=C/c3ccc(OCCOCCOCCF)nc3)nc2)cc1` [[^18F]24, 2-((E)-(6-(2-(2-(2-fluoroethoxy)ethoxy)ethoxy)pyridin-3-yl)methyleneaminooxy)-N-(17-(5-((E)-4-(methylamino)styryl)pyridin-2-yloxy)-3,6,9,12,15-pentaoxaheptadecyl)acetamide], in data set [2] (2 min post injection), the Blood uptake was found to be 4.19 ± 1.04 % dose/gram; the Bone uptake worked out at 1.76 ± 0.31 % dose/gram; the Brain uptake was 0.48 % dose/gram and 0.48 ± 0.12 % dose/gram; the Heart uptake was 12.3 ± 1.79 % dose/gram. Besides, in data set [2] (2 min post injection), the Kidney uptake was 15.4 ± 3.54 % dose/gram, the Liver uptake was found to be 29.4 ± 5.09 % dose/gram, the Lung uptake turned out to be 3.70 ± 1.06 % dose/gram and the Muscle uptake stood at 1.42 ± 0.46 % dose/gram. Moreover, in data set [2] (2 min post injection), the Pancreas uptake turned out to be 3.32 ± 0.58 % dose/gram, the Skin uptake is 1.14 ± 0.44 % dose/gram and the Spleen uptake was 3.11 ± 0.45 % dose/gram. For the same compound, in data set [2] (30 min post injection), the Blood uptake worked out at 2.81 ± 0.22 % dose/gram; the Bone uptake was 1.62 ± 0.10 % dose/gram; the Brain uptake is 0.92 % dose/gram and 0.92 ± 0.11 % dose/gram; the Heart uptake came to 4.17 ± 0.61 % dose/gram. In data set [2] (30 min post injection), this compound had a Kidney uptake of 7.78 ± 0.85 % dose/gram, a Liver uptake of 10.9 ± 1.17 % dose/gram, a Lung uptake of 2.43 ± 0.33 % dose/gram and a Muscle uptake of 2.01 ± 0.21 % dose/gram. In data set [2] (30 min post injection), this compound displayed a Pancreas uptake of 2.22 ± 0.23 % dose/gram, a Skin uptake of 1.78 ± 0.13 % dose/gram and a Spleen uptake of 1.63 ± 0.19 % dose/gram. Besides, the “in vivo de-fluorination (from bone (femur) values)” value in data set [2] is on record as “very little de-fluorination”.
